Experimental data from ChEMBL document CHEMBL2412983, “Synthesis and evaluation of N⁸-acetylspermidine analogues as inhibitors of bacterial acetylpolyamine amidohydrolase” (Bioorg Med Chem, 2013).

Molecular target: not listed separately
Test: Inhibition of N8-acetylspermidine deacetylase in rat liver subcellular extract
Conditions: read-out: Ki(app)
Compound `NCCCNCCCCCC(=O)NO` has a Ki of 0.001 µM.

Molecular target: T1, Acetylpolyamine amidohydrolase (Mycoplana ramosa, UniProt Q48935)
T1 sequence (Q48935 whole entry): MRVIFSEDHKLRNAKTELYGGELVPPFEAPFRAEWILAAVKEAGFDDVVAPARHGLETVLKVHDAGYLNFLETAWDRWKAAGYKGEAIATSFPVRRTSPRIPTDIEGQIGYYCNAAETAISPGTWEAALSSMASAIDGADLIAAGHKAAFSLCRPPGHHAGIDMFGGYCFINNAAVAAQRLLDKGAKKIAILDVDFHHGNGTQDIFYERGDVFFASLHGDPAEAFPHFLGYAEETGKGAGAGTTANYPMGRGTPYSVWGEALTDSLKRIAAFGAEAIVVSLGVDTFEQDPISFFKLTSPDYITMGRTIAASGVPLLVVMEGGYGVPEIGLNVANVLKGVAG
Test: Inhibition of Mycoplana ramosa APAH expressed in Escherichia coli BL21 (DE3) using BML-KI104 as substrate after 30 mins by fluorimetric assay
Conditions: not given
In short: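 Recombinant enzyme purified from E. coli, 250 nM, at 25 °C with 150 μM Fluor-de-Lys acetyl substrate and 0–100 mM inhibitor. Buffer was 25 mM Tris pH 8.2, 137 mM NaCl, 2.7 mM KCl, 1 mM MgCl2, with 100 μM TCEP only for the thiol compound. Stopped at 30 min with 100 μM M344 plus developer. Fluorescence (ex 355/em 460 nm) was read after 45 min. Each concentration was run in triplicate in separate experiments.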
Work on `CC(=O)CCCCCNCCCN` yielded an IC50 of 160 µM.
`NCCCNCCCCCC(=O)NO` showed an IC50 of 0.39 µM.
`NCCCNCCCCCS` gave an IC50 of 26 µM.
For `CS(=O)(=O)CCCCCNCCCN`, the IC50 was 10000 µM.
Compound `NCCCNCCCCCC(=O)O` has an IC50 of 1800 µM.
`NCCCNCCCCCC(=O)C(F)(F)F` showed an IC50 of 0.27 µM.
Compound `CC(=O)SCCCCCNCCCN` has an IC50 of 1900 µM.
`NCCCNCCCCCB(O)O` gave an IC50 of 230 µM.
`COCC(=O)CCCCCNCCCN` showed an IC50 of 380 µM.
`CC(=O)SCC(=O)CCCCCNCCCN` gave an IC50 of 39 µM.
